# Test results published in publication PMC4969713 (Journal of Alzheimer's Disease, 2016).
# Where two headings read alike, the source gives them in different places.
# Columns and labels:
# [1] = test system: male BALB/c mice; assay: Elevated Plus-Maze; type: in vivo; details: IP, Buspirone 5 mg/kg; for locomotion (total number of arm visits): M1 5 or 20 mg/kg, M2 1 and 5 mg/kg; for anxiolytic effect (open/closed arm time and visits, defecations): M2 0.05, 0.5, 1.0, 5.0 mg/kg
# Outline: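 Elevated plus-maze in mice. Read-outs were open/closed arm time ratio, open/closed visit ratio, defecations and total visits. Each treated group was compared with the placebo group by Student t-test.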
# [2] = molecular target: T1, 5-HT7 receptor (Homo sapiens, UniProt P34969); assay: Radioligand binding competition, 5-HT7
# [3] = molecular target: 5-HT6 receptor (Homo sapiens, UniProt P50406); assay: Radioligand binding competition, 5-HT6
# [4] = molecular target: T2, 5-HT2A receptor (Homo sapiens, UniProt P28223); assay: Radioligand binding competition, 5-HT2A
# [5] = molecular target: T3, 5-HT2C receptor (Homo sapiens, UniProt P28335); assay: Radioligand binding competition, 5-HT2C
# T3 sequence (P28335 33-458): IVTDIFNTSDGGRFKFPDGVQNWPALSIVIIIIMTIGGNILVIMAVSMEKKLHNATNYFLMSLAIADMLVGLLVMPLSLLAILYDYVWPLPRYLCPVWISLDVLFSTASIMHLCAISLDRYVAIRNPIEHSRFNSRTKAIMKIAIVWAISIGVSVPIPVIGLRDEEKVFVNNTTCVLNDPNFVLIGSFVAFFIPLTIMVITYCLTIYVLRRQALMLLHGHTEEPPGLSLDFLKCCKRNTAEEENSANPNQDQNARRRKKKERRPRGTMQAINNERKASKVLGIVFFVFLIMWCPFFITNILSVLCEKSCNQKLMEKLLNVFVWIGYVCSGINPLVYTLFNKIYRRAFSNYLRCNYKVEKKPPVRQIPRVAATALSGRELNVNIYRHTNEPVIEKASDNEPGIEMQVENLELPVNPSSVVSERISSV
# [6] = molecular target: histamine H1 receptor (Homo sapiens, UniProt P35367); assay: Radioligand binding competition, histamine H1
# [7] = molecular target: histamine H2 receptor (Homo sapiens, UniProt P25021); assay: Radioligand binding competition, histamine H2
# [8] = molecular target: Adrenergic α2A (Homo sapiens, UniProt P08913); assay: Radioligand competition, adrenergic α2A; type: binding
# [9] = molecular target: Adrenergic α1A (Homo sapiens, UniProt P35348); assay: Radioligand competition, adrenergic α1A; type: binding
# [10] = molecular target: 5-HT3 receptor (Homo sapiens, UniProt P46098); assay: Target panel binding, 5-HT3
# [11] = molecular target: 5-HT4 receptor (Homo sapiens, UniProt Q13639); assay: Target panel binding, 5-HT4
# [12] = Pharmacokinetics in dogs; type: in vivo, dogs (Beagle); details: for AUC0 - >∞ / Cmax / T1/2 / Tmax: label = substance analyzed
# [13] = Phase I pharmacokinetics, single PO dose; type: in vivo, human; details: for AUC0 - >∞ / Cmax / T1/2: label = substance analyzed, Means ± SD
# [14] = molecular target: hERG potassium channel (Homo sapiens, UniProt Q12809); assay: hERG single cell patch clamp in HEK cells; details: potassium currents, patch clamp
# [15] = test system: BALB/c mice; assay: Morris water maze, scopolamine-induced amnesia; type: in vivo; details: IP; AVN-101 0.2 mg/kg; Tacrine 3 mg/kg; donepezil 1 mg/kg; scopolamine 1.5 mg/kg
# Outline: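 Scopolamine-induced amnesia model in male BALB/c mice. Read-out was time spent in the quadrant where the escape platform had been during the two preceding training days, reported as mean ± SE.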
# [16] = Caco-2 permeability; details: human
# [17] = test system: male BALB/c mice; assay: Passive avoidance, scopolamine-induced amnesia, mice; type: in vivo; details: highest dose tested, 1 mg/kg
# [18] = test system: male BALB/c mice; assay: Novel object recognition, scopolamine-induced; type: in vivo; details: 1.0 mg/kg scopolamine; memantine 10 mg/kg; SB-742457 0.2 or 1.0 mg/kg
# Outline: (§1)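 All drugs were dissolved in saline and given IP; control animals received saline vehicle. Each group had at least 8 male BALB/c mice. Read-out was novel object recognition index, reported as mean ± SE.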
# [19] = test system: male BALB/c mice; assay: Novel object recognition, MK-801-induced; type: in vivo; details: 0.2 mg/kg MK-801; memantine 10 mg/kg; SB-742457 0.2 or 1.0 mg/kg
# Outline: as §1
# [20] = molecular target: T1, 5-HT7 receptor; details: cited from earlier work
# [21] = molecular target: T2, 5-HT2A receptor; details: cited from earlier work
# [22] = molecular target: T3, 5-HT2C receptor; details: cited from earlier work
# [23] = molecular target: 5-HT2B receptor (Homo sapiens, UniProt P41595); details: cited from earlier work
# [24] = test system: 5-HT1B receptor; details: cited from earlier work
# [25] = test system: male BALB/c mice; details: acute pre-dosing; cited from earlier work
# [26] = test system: BALB/c mice; assay: Passive avoidance, MK-801-induced amnesia, mice; type: in vivo; details: IP
# [27] = test system: male SHK mice; assay: Apomorphine-induced disruption of pre-pulse inhibition; type: in vivo; details: IP; apomorphine 20 mg/kg; Haloperidol 1 mg/kg
# Outline: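 Male SHK mice received apomorphine as the pro-psychotic agent to disrupt pre-pulse inhibition. Groups: untreated control, apomorphine alone, haloperidol 1 mg/kg as positive control, and test compound at several doses. Groups were compared with the apomorphine-only group by Student test.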
# [28] = test system: femur bone marrow cells; assay: Chromosomal aberrations in femur bone marrow cells; type: in vivo, mice; details: 20 mg/kg PO single dose, males
# Outline: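 Mice 8–12 weeks old, male and female, were dosed orally with test compound or cyclophosphamide 20 mg/kg. Schedule was single dose with kill at 24 h, or qd for 5 days with kill 6 h after the last dose. Colchicine 4 mg/kg was given orally 2.5 h before decapitation. Femur marrow was put into 0.55% KCl at 37°C for 15 min, then spun. Scoring covered 100 metaphases per animal (500 per group), expressed as % aberrant cells.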
# [29] = test system: male BALB/c mice; assay: Elevated Platform test; type: in vivo; details: IP; Lorazepam 0.05 mg/kg, AVN-101 0.2 mg/kg; initial 2 min
# [30] = test system: BALB/c mice; assay: Open Field test; type: in vivo; details: IP; Lorazepam 0.05 mg/kg, AVN-101 0.2 mg/kg
# Outline: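 Male BALB/c mice received lorazepam 30 min or test compound 5 min before testing; controls received saline, with at least 8 per group. Time in the central zone was recorded during a 10-min exploration. Comparison with the control group used ANOVA with Fisher LSD.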
# [31] = test system: Monkeys (Macaca mulatta); assay: Q-T interval, monkeys; type: in vivo; details: 15 mg/kg IV
# [32] = molecular target: 5-HT1A receptor (Homo sapiens, UniProt P08908); details: Table 2; cited from earlier work
# 5-HT1A receptor, sequence (P08908 whole entry): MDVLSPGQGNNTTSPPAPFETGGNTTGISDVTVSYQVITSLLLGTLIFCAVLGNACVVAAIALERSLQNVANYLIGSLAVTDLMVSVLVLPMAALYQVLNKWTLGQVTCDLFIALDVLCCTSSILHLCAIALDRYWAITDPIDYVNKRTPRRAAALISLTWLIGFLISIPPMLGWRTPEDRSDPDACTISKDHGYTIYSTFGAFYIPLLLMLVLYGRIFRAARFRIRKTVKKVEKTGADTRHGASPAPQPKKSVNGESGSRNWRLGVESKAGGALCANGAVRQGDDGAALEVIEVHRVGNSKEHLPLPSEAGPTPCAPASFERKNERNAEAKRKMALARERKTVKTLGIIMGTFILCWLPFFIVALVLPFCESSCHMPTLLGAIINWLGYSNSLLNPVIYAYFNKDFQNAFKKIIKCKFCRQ
# T2 sequence (P28223 whole entry): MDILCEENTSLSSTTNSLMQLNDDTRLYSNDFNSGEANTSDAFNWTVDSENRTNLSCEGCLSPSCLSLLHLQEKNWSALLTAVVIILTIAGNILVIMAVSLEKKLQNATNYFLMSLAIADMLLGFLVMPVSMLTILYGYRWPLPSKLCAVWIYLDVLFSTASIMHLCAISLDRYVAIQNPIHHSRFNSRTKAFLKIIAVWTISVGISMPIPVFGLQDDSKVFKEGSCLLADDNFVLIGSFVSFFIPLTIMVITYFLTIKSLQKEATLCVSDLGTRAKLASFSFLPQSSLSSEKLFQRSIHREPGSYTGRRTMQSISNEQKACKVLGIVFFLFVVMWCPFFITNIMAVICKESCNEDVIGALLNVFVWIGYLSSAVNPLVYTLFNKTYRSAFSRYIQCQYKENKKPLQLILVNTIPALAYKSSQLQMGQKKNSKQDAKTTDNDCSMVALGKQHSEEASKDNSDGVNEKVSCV
# T1 sequence (P34969 whole entry): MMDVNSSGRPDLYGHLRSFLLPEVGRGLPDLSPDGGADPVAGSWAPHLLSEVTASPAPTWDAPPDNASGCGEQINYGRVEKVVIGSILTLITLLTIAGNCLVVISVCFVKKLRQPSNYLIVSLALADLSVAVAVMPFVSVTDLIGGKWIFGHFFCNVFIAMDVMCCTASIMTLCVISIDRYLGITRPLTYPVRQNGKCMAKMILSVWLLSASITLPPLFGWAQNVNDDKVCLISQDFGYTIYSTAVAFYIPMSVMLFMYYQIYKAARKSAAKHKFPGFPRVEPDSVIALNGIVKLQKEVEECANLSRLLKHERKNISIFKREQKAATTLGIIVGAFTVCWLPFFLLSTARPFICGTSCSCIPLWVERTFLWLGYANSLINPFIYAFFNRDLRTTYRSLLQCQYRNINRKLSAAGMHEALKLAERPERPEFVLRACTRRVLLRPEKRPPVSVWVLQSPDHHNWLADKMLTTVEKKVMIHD
# 5-HT2B receptor, sequence (P41595 whole entry): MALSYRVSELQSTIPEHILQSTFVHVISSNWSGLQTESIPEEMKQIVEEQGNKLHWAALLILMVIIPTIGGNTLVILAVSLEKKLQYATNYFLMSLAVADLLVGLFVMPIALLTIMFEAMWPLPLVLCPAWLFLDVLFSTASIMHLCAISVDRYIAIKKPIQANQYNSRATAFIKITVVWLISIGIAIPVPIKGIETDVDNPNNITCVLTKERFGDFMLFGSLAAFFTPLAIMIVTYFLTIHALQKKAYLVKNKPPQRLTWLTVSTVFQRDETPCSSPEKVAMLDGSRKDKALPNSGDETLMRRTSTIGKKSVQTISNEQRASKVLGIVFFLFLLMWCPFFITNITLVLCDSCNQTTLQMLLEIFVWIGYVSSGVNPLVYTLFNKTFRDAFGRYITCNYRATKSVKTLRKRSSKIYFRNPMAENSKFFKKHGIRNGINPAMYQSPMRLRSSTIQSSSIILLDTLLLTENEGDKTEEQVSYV
# histamine H1 receptor, sequence (P35367 whole entry, species assumed): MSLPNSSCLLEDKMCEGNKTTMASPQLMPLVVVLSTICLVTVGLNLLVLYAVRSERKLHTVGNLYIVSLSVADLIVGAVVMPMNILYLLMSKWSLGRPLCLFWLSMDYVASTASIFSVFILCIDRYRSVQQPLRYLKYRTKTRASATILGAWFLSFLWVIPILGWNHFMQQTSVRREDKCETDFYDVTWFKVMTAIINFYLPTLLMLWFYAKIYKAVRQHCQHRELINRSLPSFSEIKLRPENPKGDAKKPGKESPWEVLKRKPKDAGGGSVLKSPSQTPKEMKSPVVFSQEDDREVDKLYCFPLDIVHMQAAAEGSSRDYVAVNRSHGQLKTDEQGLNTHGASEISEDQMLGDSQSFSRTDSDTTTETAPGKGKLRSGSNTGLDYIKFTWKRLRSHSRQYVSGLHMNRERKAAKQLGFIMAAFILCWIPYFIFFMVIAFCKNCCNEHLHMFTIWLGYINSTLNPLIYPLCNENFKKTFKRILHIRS
# Adrenergic α1A, sequence (P35348 whole entry): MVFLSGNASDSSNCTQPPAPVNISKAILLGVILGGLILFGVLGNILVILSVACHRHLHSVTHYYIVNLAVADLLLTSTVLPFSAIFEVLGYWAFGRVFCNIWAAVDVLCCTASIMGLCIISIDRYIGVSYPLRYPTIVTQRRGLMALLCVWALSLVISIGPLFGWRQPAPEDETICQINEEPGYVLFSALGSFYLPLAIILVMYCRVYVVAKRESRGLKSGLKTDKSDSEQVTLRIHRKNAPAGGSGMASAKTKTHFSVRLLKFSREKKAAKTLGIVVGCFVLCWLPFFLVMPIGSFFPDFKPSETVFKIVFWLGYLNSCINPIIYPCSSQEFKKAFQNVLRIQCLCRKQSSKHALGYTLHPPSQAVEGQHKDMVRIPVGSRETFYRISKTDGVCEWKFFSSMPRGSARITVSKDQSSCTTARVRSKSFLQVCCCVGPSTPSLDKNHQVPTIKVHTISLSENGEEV
# hERG potassium channel, sequence (Q12809 whole entry): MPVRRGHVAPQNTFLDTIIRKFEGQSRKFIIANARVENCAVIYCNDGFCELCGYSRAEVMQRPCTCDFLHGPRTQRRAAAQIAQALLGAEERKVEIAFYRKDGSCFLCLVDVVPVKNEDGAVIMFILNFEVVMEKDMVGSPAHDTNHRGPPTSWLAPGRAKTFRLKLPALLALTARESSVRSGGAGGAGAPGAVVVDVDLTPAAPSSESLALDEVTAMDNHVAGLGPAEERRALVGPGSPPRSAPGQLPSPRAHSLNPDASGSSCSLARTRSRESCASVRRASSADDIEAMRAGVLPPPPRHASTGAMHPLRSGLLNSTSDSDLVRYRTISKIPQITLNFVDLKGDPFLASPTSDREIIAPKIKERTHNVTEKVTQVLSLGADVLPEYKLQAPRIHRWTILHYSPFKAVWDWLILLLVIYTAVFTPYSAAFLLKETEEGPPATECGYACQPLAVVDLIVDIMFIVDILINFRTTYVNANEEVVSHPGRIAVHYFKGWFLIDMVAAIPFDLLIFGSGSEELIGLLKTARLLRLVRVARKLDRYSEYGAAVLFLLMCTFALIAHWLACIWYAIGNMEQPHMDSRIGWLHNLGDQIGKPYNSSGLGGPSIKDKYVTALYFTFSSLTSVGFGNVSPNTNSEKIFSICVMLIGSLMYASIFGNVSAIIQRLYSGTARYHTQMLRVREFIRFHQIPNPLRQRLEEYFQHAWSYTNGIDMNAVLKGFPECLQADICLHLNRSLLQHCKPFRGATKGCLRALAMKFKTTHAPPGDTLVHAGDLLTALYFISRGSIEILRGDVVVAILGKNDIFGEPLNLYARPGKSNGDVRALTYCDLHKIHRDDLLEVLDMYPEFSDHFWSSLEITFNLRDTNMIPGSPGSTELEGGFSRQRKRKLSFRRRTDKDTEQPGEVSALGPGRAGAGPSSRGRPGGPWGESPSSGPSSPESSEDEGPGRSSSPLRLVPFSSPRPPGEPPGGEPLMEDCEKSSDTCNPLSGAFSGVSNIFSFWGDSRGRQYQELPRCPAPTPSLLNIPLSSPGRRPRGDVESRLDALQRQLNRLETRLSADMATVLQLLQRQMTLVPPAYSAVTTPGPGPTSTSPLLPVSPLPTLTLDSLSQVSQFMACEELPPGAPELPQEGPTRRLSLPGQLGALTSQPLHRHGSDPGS
# histamine H2 receptor, sequence (P25021 whole entry): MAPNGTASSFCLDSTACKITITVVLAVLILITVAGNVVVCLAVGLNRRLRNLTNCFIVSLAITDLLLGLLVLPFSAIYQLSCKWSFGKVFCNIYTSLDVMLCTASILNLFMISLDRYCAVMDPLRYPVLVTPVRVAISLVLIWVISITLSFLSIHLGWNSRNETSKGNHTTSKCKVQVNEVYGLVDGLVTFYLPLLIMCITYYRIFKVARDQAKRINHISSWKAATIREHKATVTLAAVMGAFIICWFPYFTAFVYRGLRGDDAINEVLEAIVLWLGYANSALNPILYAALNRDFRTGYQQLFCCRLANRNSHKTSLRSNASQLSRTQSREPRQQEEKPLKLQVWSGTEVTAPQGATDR
# 5-HT3 receptor, sequence (P46098 24-478): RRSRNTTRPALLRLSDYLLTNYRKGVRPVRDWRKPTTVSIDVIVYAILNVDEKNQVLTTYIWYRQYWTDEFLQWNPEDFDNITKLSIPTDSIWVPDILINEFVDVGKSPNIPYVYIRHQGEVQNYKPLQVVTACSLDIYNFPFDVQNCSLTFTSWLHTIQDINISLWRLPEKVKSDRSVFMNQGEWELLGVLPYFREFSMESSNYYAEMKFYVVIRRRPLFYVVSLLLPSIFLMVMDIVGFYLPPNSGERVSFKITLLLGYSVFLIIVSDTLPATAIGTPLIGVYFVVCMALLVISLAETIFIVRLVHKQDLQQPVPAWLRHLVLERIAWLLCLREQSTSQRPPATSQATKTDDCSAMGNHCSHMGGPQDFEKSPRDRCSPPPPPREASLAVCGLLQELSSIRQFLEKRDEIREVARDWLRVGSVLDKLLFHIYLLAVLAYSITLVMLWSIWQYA
smiles,measurement,setting,value
"O=C1CC2(CCCC2)CC(=O)N1CCCCN1CCN(c2ncccn2)CC1 [Buspirone, reference compound]",locomotion (total number of arm visits),[1],had no effect on total number of arm visits
same,"anxiolytic effect (open/closed arm time and visits, defecations)",[1],clear anxiolytic effects
"Cc1ccc2c(c1)c1c(n2CC(O)c2ccccc2)CCN(C)C1 (centres unmarked) [M1, 2-(2,8-dimethyl-1,2,3,4-tetrahydro-pyrido[[4,3-b]]indol-5-yl)-1-phenyl-ethan-ol]",Ki,[2],0.00772 µM
same,lower affinity compared to AVN-101,[3],4 fold
same,lower affinity compared to AVN-101,[4],2 fold
same,lower affinity compared to AVN-101,[5],7 fold
same,Ki,[6],~0.048 µM
same,lower affinity compared to AVN-101,[6],83 fold
same,lower affinity compared to AVN-101,[7],9 fold
same,lower affinity compared to AVN-101,[8],3 fold
same,affinity compared to AVN-101,[9],practically same affinity
same,interaction,[10],"Neither AVN-101 nor its metabolites, M1 and M2, seem to interact"
same,interaction,[11],"Neither AVN-101 nor its metabolites, M1 and M2, seem to interact"
same,Fabs,[12]; M1 PO 5 mg/kg vs IV 1 mg/kg,8.4%
same,AUC0 - >∞,[12]; after AVN-101 IV 2 mg/kg,264.6 ng·min/mL
same,Cmax,[12]; after AVN-101 IV 2 mg/kg,5.7 ng/mL
same,T1/2,[12]; after AVN-101 IV 2 mg/kg,0.857 h
same,Tmax,[12]; after AVN-101 IV 2 mg/kg,0.083 h
same,AUC0 - >∞,[12]; after AVN-101 PO 10 mg/kg,"8,995 min×ng/mL"
same,Cmax,[12]; after AVN-101 PO 10 mg/kg,30.1 ng/mL
same,T1/2,[12]; after AVN-101 PO 10 mg/kg,2.582 h
same,Tmax,[12]; after AVN-101 PO 10 mg/kg,1 h
same,AUC0 - >∞,[12]; after M1 IV 1 mg/kg,"25,894 min×ng/mL"
same,Cmax,[12]; after M1 IV 1 mg/kg,"4,550 ng/mL"
same,T1/2,[12]; after M1 IV 1 mg/kg,0.958 h
same,Tmax,[12]; after M1 IV 1 mg/kg,0.017 h
same,AUC0 - >∞,[12]; after M1 PO 5 mg/kg,"10,828 min×ng/mL"
same,Cmax,[12]; after M1 PO 5 mg/kg,43 ng/mL
same,T1/2,[12]; after M1 PO 5 mg/kg,2.308 h
same,Tmax,[12]; after M1 PO 5 mg/kg,2 h
same,locomotion (total number of arm visits),[1],some reduction in mice locomotor activity
same,"anxiolytic effect (open/closed arm time and visits, defecations)",[1],clear anxiolytic effects
same,AUC0 - >∞,[13]; AVN-101 PO 2 mg,0.22 ± 0.116 ng·h/mL
same,Cmax,[13]; AVN-101 PO 2 mg,0.0561 ± 0.0182 ng/mL
same,T1/2,[13]; AVN-101 PO 2 mg,2.49 ± 1.2 h
same,AUC0 - >∞,[13]; AVN-101 PO 4 mg,0.555 ± 0.297 ng·h/mL
same,Cmax,[13]; AVN-101 PO 4 mg,0.112 ± 0.0381 ng/mL
same,T1/2,[13]; AVN-101 PO 4 mg,2.48 ± 1.27 h
same,AUC0 - >∞,[13]; AVN-101 PO 10 mg,1.41 ± 0.688 ng·h/mL
same,Cmax,[13]; AVN-101 PO 10 mg,0.292 ± 0.176 ng/mL
same,T1/2,[13]; AVN-101 PO 10 mg,2.8 ± 1.71 h
same,AUC0 - >∞,[13]; AVN-101 PO 20 mg,3.1 ± 0.87 ng·h/mL
same,Cmax,[13]; AVN-101 PO 20 mg,0.635 ± 0.311 ng/mL
same,T1/2,[13]; AVN-101 PO 20 mg,3.85 ± 0.56 h
same,Tmax,[13]; after PO AVN-101,around 1 h
same,IC50,[14],1.63 µM
COc1cc2c(cc1OC)C(=O)C(CC1CCN(Cc3ccccc3)CC1)C2 (centres unmarked) [donepezil],effect on scopolamine-induced amnesia (time in platform quadrant),[15],not as effective
"COC(=O)c1ccccc1-c1c2ccc(=N)cc-2oc2cc(N)ccc12 [Rhodamine123, reference compound]",Papp,[16],0.6 ± 0.2 ×10⁻⁶ cm/s
same,Papp B→A,[16],6.8 ± 0.4 ×10⁻⁶ cm/s
O=S(=O)(c1ccccc1)c1cnc2c(N3CCNCC3)cccc2c1 [SB-742457],IC50,[2],1.27 µM
same,preventative effect,[17],very mild preventative effect
same,effect on deficit in novel object recognition,[18],not statistically effective
same,effect on deficit in novel object recognition,[19],not statistically effective
same,binding inhibition,[20]; at 1μM,~25%
same,radioligand displacement,[21]; at 1μM,91%
same,radioligand displacement,[22]; at 1μM,85%
same,radioligand displacement,[23]; at 1μM,88%
same,radioligand displacement,[24]; at 1μM,86%
same,"effective dose range, scopolamine-induced amnesia passive avoidance",[25],0.5 to 4.5 mg/kg
CC12CC3CC(C)(C1)CC(N)(C3)C2 [memantine],effect on MK-801-induced amnesia,[26],not active
same,effect on deficit in novel object recognition,[18],not statistically effective
same,effect on deficit in novel object recognition,[19],not statistically effective
"O=C(CCCN1CCC(O)(c2ccc(Cl)cc2)CC1)c1ccc(F)cc1 [Haloperidol, reference compound]",effect on apomorphine-induced disruption of PPI,[27],able to prevent
Nc1c2c(nc3ccccc13)CCCC2 [Tacrine],effect on scopolamine-induced amnesia (time in platform quadrant),[15],significant prevention
"O=P1(N(CCCl)CCCl)NCCCO1 (centres unmarked) [cyclophosphomide, reference compound]",Cells with multiple aberrations,[28],6.2%
same,Total altered metaphases (%),[28],20.8 ± 1.8%
same,"cells with aberration, Double fragment",[28],0.4%
same,"cells with aberration, Single fragment",[28],19.8%
same,"cells with aberration, exchanges",[28],1.0%
same,"cells with aberration, gaps",[28],0.2%
"O=C1Nc2ccc(Cl)cc2C(c2ccccc2Cl)=NC1O (centres unmarked) [Lorazepam, reference compound]",duration of freezing behavior,[29],significantly reduced duration of the freezing behavior
same,time spent in the central area,[30],significant anxiolytic effect
"CCCCc1oc2ccccc2c1C(=O)c1cc(I)c(OCCN(CC)CC)c(I)c1 [amiodaron, reference compound]",effect on heart rate,[31],no effect on the heart rate
Fc1ccc2c(CCNCc3cccc(OCC(F)(F)C(F)F)c3)c[nH]c2c1 [Lu AE58054],Ki,[20]; Table 2,> 10 µM
same,binding affinity,[20],"very low, if any"
same,Ki,[21]; Table 2,0.083 µM
same,Ki,[22]; Table 2,0.25 µM
same,Ki,[23]; Table 2,> 4.1 µM
same,Ki,[32],2.3 µM
same,Ki,[24]; Table 2,> 10 µM
